The structures appear in SMILES notation. Like-named read-outs stand apart in the source and are kept apart here.

For series [1] the following is noted: after oral administration; cited from earlier work.
The conditions of series [2]: mCRC, unselected group, third or fourth line; cited from earlier work.
The conditions of series [3]: compared with other TKIs, despite solid dispersion formulation; cited from earlier work.
For series [4] the following is noted: cited from earlier work.
The nature of the next series: Toxicity. To be noted: whole study period. The series is classed as in vivo, human. A digest of the protocol: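 Incidence of toxicity tallied per phase in patients on regorafenib 120 or 160 mg daily, alone or with esomeprazole 40 mg daily; only toxicity new or worsened relative to baseline counted.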
Series [5] is classed as in vivo, human. The note with it: for Relative difference in Cmax C vs. A (95% CI): esomeprazole 3 hours prior vs regorafenib alone; for Relative difference in Cmax B vs. A (95% CI): esomeprazole concomitant vs regorafenib alone; for Tmax: human, oral, Tmax (median (IQR)); for Tmax / Cmax (geomean (CV)): plasma; for Cmax (geomean (CV)): CV in %. In outline: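 mCRC or GIST patients: regorafenib 120 or 160 mg daily, 14-day loading, 5 days alone or with esomeprazole 40 mg daily (concomitant or 3 h prior); sequence A-B-C or C-B-A. Plasma predose to 24 h on days 21, 49, 77; UPLC-MS/MS. Log Cmax: mixed model (treatment, sequence, phase fixed; subject random), geometric-mean ratio, Bonferroni 97.5% CI. Tmax: Wilcoxon signed rank.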

The conditions of series [6]: erlotinib combined with omeprazole; cited from earlier work.
The mark [7] stands for this setting: phase B: regorafenib + esomeprazole concomitant.
Setting [8] is: phase C: regorafenib + esomeprazole 3 hours prior.
The mark [9] stands for this setting: phase A: regorafenib alone, 120 mg at steady state.
Setting [10] is: phase A: regorafenib alone, 120 mg once daily at steady state.
Where [11] appears, read: phase B: regorafenib + esomeprazole 40 mg concomitant.
Setting [12] is: phase C: regorafenib + esomeprazole 40 mg 3 hours prior.

A word on the Tmax: it is the time from dosing to the highest level. `CNC(=O)c1cc(Oc2ccc(NC(=O)Nc3ccc(Cl)c(C(F)(F)F)c3)c(F)c2)ccn1` [Regorafenib, 4‐[4‐({[4‐chloro‐3‐(trifluoromethyl)phenyl]carbamoyl}amino)‐3‐fluorophenoxy]‐N‐methylpyridine‐2‐carboxamide]: the “Time of maximum concentration (Tmax)” value in series [1] was 3 to 4 h. Also, the “Median overall survival increase compared with placebo” value in series [2] is given as 1.4 months. Also, the Solubility result in series [3] was “low solubility”. The “Basic predicted pKa” value in series [4] is recorded as “around 2”. For the same compound, in the series “Toxicity”, the “Incidence of anorexia ≥ grade 3” value was 14%, the “Incidence of hand/foot skin reaction ≥ grade 3” value was 14% and the “Incidence of hypertension ≥ grade 3” value is 64%. In “Toxicity” (all grades), the Incidence of anorexia is 71%, the Incidence of fatigue was found to be 71%, the “Incidence of hand/foot skin reaction” value was 64% and the Incidence of hypertension worked out at 71%. The Incidence of stomatitis in the series “Toxicity” (all grades) is given as 57%. For the same compound, the Incidence of hoarseness in “Toxicity” (all grades, 14 patients) is reported as 79%. Further, in series [5], the “Relative difference in Cmax C vs. A (95% CI)” value was −12.1% (−32.0 to 13.8%) and the “Relative difference in Cmax B vs. A (95% CI)” value is on record as −16.5% (−34.9 to 7.0%). Further, the “Pharmacokinetic interaction with esomeprazole” value in series [5] (esomeprazole concomitant or 3 hours prior) is listed as “did not reveal a significant pharmacokinetic interaction”. For the same compound, in series [5] (120 mg, phase A: regorafenib alone, 120 mg at steady state), the time of peak concentration (Tmax) came to 2.5 h. Also, the time of peak concentration (Tmax) in series [5] (setting [7]) was found to be 2.5 h. Also, the Tmax in series [5] (setting [8]) is 3 h.

In the case of `C#Cc1cccc(Nc2ncnc3cc(OCCOC)c(OCCOC)cc23)c1` [erlotinib], in series [6], the “Decrease in systemic exposure” value is 46%.

For the compound `CNC(=O)c1cc(Oc2ccc(NC(=O)Nc3ccc(Cl)c(C(F)(F)F)c3)c(F)c2)cc[n+]1[O-]` [M‐2], the “Relative difference in Cmax C vs. A (95% CI)” value in series [5] is −9.3% (−38.1 to 32.9%). Also, the “Relative difference in Cmax B vs. A (95% CI)” value in series [5] was −11.0% (−38.7 to 29.1%). In addition, the “Tmax (median (IQR))” value is recorded as 3.3 (2.0–6.0) hours in series [5] (setting [9]), 2.6 (2.1–3.5) hours in series [5] (setting [7]) and 3.5 (2.5–6.0) hours in series [5] (setting [8]). For the same compound, the “Cmax (geomean (CV))” value in series [5] (setting [10]) is listed as 2.9 (72.0) μg/mL; in series [5] (setting [11]), 2.6 (60.9) μg/mL; in series [5] (setting [12]), 2.6 (44.2) μg/mL.

`NC(=O)c1cc(Oc2ccc(NC(=O)Nc3ccc(Cl)c(C(F)(F)F)c3)c(F)c2)cc[n+]1[O-]` [M‐5]: the “Relative difference in Cmax C vs. A (95% CI)” value in series [5] is −9.1% (−43.2 to 45.5%). Also, the “Relative difference in Cmax B vs. A (95% CI)” value in series [5] was −10.4% (−34.6 to 22.8%). Moreover, the “Tmax (median (IQR))” value in series [5] (setting [9]) was 2.6 (1.5–4.0) hours; in series [5] (setting [7]), 2.3 (1.5–8.0) hours; in series [5] (setting [8]) it was 3.5 (2.5–6.0) hours. For the same compound, the figures for the “Cmax (geomean (CV))” value in series [5] (setting [10]), in series [5] (setting [11]) and in series [5] (setting [12]) were 1.6 (118.8) μg/mL, 1.4 (132.4) μg/mL and 1.4 (107.6) μg/mL, respectively.
